Calls of active or inactive are those of the source. No cut-off for these calls is given here.
Assays:
[1] = system: Saccharomyces cerevisiae; assay: Antifungal activity against Saccharomyces cerevisiae after 24 hrs by agar diffusion assay; assay type: functional, organism-based
How it was run: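 S. cerevisiae was inoculated on YPD agar, and MeOH-dissolved compounds were applied on 5 mm disks. Inhibition zones were recorded after 24 h at 27 °C, with nystatin 5 µg as positive control.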

[2] = system: L5178Y; assay: Cytotoxicity against mouse L5178Y cells after 72 hrs by MTT assay; assay type: functional
How it was run: (§1)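 Exponentially growing cells (3750 per well) were exposed to samples from EtOH 96% stocks for 72 h at 37 °C in 5% CO2. MTT (20 µL of 5 mg/mL in PBS, pH 7.4) was added for 3 h 45 min, then formazan was released with DMSO and read at 520 nm. Survival % was taken relative to untreated cells, with media containing 0.1% EGMME/DMSO as controls. Assays were run in triplicate and repeated three times.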

[3] = system: PC-12; assay: Cytotoxicity against rat PC12 cells after 72 hrs by MTT assay; assay type: functional; how it was run: as §1
[4] = system: HeLa; assay: Cytotoxicity against human HeLa cells at 3 ug/mL after 72 hrs by MTT assay; assay type: functional; how it was run: as §1
[5] = system: HeLa; assay: Cytotoxicity against human HeLa cells after 72 hrs by MTT assay; assay type: functional; how it was run: as §1
[6] = system: PC-12; assay: Cytotoxicity against rat PC12 cells at 10 ug/mL after 72 hrs by MTT assay; assay type: functional; conditions: PC-12, 72 h; how it was run: as §1
[7] = system: L5178Y; assay: Cytotoxicity against mouse L5178Y cells at 3 ug/mL after 72 hrs by MTT assay; assay type: functional; how it was run: as §1
[8] = system: HeLa; assay: Cytotoxicity against human HeLa cells at 10 ug/mL after 72 hrs by MTT assay; assay type: functional; how it was run: as §1
[9] = system: L5178Y; assay: Cytotoxicity against mouse L5178Y cells at 10 ug/mL after 72 hrs by MTT assay; assay type: functional; how it was run: as §1
[10] = system: PC-12; assay: Cytotoxicity against rat PC12 cells at 3 ug/mL after 72 hrs by MTT assay; assay type: functional; conditions: PC-12, 72 h; how it was run: as §1
[11] = system: Escherichia coli; assay: Antibacterial activity against Escherichia coli DSM10290 at 10 ug after 24 hrs by agar diffusion assay; assay type: functional; conditions: read-out: IZ
How it was run: (§2)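 Disks (5 mm) impregnated with compound dissolved in MeOH were laid on LB agar plates seeded with B. subtilis DSM2109 or E. coli DSM10290. Inhibition zones were read after 24 h at 37 °C. Streptomycin and gentamycin, 5 µg each, served as positive controls.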

[12] = system: PC-12; assay: Cytotoxicity against rat PC12 cells at 30 ug/mL after 72 hrs by MTT assay; assay type: functional, cell-based; how it was run: as §1
[13] = system: HeLa; assay: Cytotoxicity against human HeLa cells at 30 ug/mL after 72 hrs by MTT assay; assay type: functional, cell-based; how it was run: as §1
[14] = system: Bacillus subtilis; assay: Antibacterial activity against Bacillus subtilis DSM2109 at 5 ug after 24 hrs by agar diffusion assay; assay type: functional; conditions: read-out: IZ; how it was run: as §2
[15] = system: Bacillus subtilis; assay: Antibacterial activity against Bacillus subtilis DSM2109 at 10 ug after 24 hrs by agar diffusion assay; assay type: functional; conditions: read-out: IZ; how it was run: as §2
[16] = system: Escherichia coli; assay: Antibacterial activity against Escherichia coli DSM10290 at 5 ug after 24 hrs by agar diffusion assay; assay type: functional; conditions: read-out: IZ; how it was run: as §2
[17] = system: Saccharomyces cerevisiae; assay: Antifungal activity against Saccharomyces cerevisiae at 5 ug after 24 hrs by agar diffusion assay; assay type: functional, organism-based
How it was run: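 Paper disks (5 mm diameter) loaded with test material dissolved in MeOH were placed on YPD agar plates inoculated with S. cerevisiae. After 24 h of incubation at 27 °C, the zone of inhibition (mm) was recorded.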

Compound	Activity [1]	ED50 [2]	ED50 [3]	inhibition at 3 µg/mL [4]	ED50 [5]	inhibition at 10 µg/mL [6]	inhibition at 3 µg/mL [7]	inhibition at 10 µg/mL [8]	inhibition at 10 µg/mL [9]	inhibition at 3 µg/mL [10]	zone of inhibition at 10 µg/disc [11]	Activity [12]	Activity [13]	zone of inhibition at 5 µg/disc [14]	zone of inhibition at 10 µg/disc [15]	zone of inhibition at 5 µg/disc [16]	inhibition zone (IZ) [17]
CC(=O)O[C@@H]1CC[C@@]2(C)[C@@H](CC[C@]3(C)/C(=C(C)/C=C/C=C(\C)C(CC=C(C)C)O[C@@H]4OC[C@H](O)[C@H](O)[C@@H]4O)C(=O)C[C@@H]23)C1(C)C (some centres not stated)	inactive	0.22 nmol	21.54 nmol	0%	22.76 nmol	38%	100%	56%	100%	0%	–	–	–	–	–	–	–
CC(C)=CCC(O[C@H]1OC[C@@H](O)[C@@H](O)[C@H]1O)/C(C)=C/C=C/C(C)=C1\C(=O)C[C@H]2[C@@]3(C)CC[C@@H](O)C(C)(C)[C@@H]3CC[C@]12C (some centres not stated)	inactive	2.4 nmol	27.63 nmol	26%	8.14 nmol	54%	100%	100%	100%	33%	12 mm	–	–	–	–	–	–
COC(/C=C/C(C)=C/C=C/C(C)=C1/C(=O)C[C@H]2[C@@]3(C)CC[C@@H](O)[C@](C)(C(=O)O)[C@@H]3CC[C@]12C)C(C)(C)O (some centres not stated) [GLOBOSTELLATIC ACID D, G]	inactive	0.39 nmol	30.33 nmol	4%	46.69 nmol	42%	100%	25%	100%	18%	10 mm	–	–	–	–	–	–
C/C(C(=O)/C=C/C(C)=C/C=C/C(C)(C)O)=C1/C(=O)C[C@H]2[C@@]3(C)CC[C@@H](O)[C@](C)(C(=O)O)[C@@H]3CC[C@]12C [GLOBOSTELLATIC ACID F]	inactive	10.36 nmol	–	0%	–	0%	42%	0%	100%	0%	–	inactive	inactive	–	–	–	–
CCOC(/C=C/C(C)=C/C=C/C(C)=C1/C(=O)C[C@H]2[C@@]3(C)CC[C@@H](O)[C@](C)(C(=O)O)[C@@H]3CC[C@]12C)C(C)(C)O (some centres not stated) [GLOBOSTELLATIC ACID H, I]	inactive	0.31 nmol	28.07 nmol	8%	46.05 nmol	41%	100%	23%	100%	16%	10 mm	–	–	–	–	–	–
CCOC(/C=C/C(C)=C/C=C/C(C)=C1/C(=O)C[C@H]2[C@@]3(C)CC[C@@H](OC(C)=O)[C@](C)(C(=O)O)[C@@H]3CC[C@]12C)C(C)(C)O (some centres not stated) [GLOBOSTELLATIC ACID J, K]	inactive	8.28 nmol	–	0%	–	0%	24%	0%	100%	0%	–	inactive	inactive	–	–	–	–
CC(/C=C/C(O)C(C)(C)O)=C\C=C\C(C)=C1\C(=O)C[C@H]2[C@@]3(C)CC[C@@H](O)[C@](C)(C(=O)O)[C@@H]3CC[C@]12C (some centres not stated) [GLOBOSTELLATIC ACID L, M]	inactive	0.92 nmol	27.52 nmol	0%	27.87 nmol	30%	100%	42%	100%	0%	–	–	–	–	–	–	–
CC(=O)O[C@@H]1CC[C@@]2(C)[C@@H](CC[C@]3(C)/C(=C(\C)C(=O)/C=C/C(C)=C/C=C/C(C)(C)O)C(=O)C[C@@H]23)[C@@]1(C)C(=O)O [GLOBOSTELLATIC ACIDS A]	inactive	–	–	0%	–	0%	100%	0%	100%	0%	–	inactive	inactive	–	–	–	–
C/C(C(=O)/C=C/C(C)=C/C=C/C(C)(C)O)=C1/C(=O)C[C@H]2[C@@]3(C)CC[C@H](O)C(C)(C)[C@@H]3CC[C@]12C [GLOBOSTELLETIN]	inactive	5.34 nmol	–	0%	>60 nmol	0%	66%	0%	94%	0%	–	inactive	–	12 mm	13 mm	–	–
CN[C@@H]1[C@H](O[C@H]2[C@H](O[C@H]3[C@H](O)[C@@H](O)[C@H](N=C(N)N)[C@@H](O)[C@@H]3N=C(N)N)O[C@@H](C)[C@]2(O)C=O)O[C@@H](CO)[C@H](O)[C@H]1O [STREPTOMYCIN]	–	–	–	–	–	–	–	–	–	–	–	–	–	20 mm	–	13 mm	–
NYSTATIN	–	–	–	–	–	–	–	–	–	–	–	–	–	–	–	–	12 mm

Source: ChEMBL document CHEMBL1157246, “Cytotoxic isomalabaricane triterpenes from the marine sponge Rhabdastrella globostellata” (2006)
